Results as given in ChEMBL document CHEMBL4229344 (Eur J Med Chem, 2018).
The source made the active and inactive calls. No cut-off for these calls is given here.

Key:
[1] = target: Serine/threonine-protein kinase 10 (Homo sapiens) (UniProt O94804); test: Binding affinity to wild-type human partial length LOK (E16 to V314 residues) expressed in bacterial expression system assessed as residual binding level at 1 uM by Kinomescan method relative to control
Procedure, shortened: (§1)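 Kinome-wide competition binding screen against a panel of 468 purified kinases/mutants, with the test compound at a single concentration of 1 μM. Read-out is the relative binding activity of each kinase in the presence of compound.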

[2] = target: Mitogen-activated protein kinase kinase kinase 6 (Homo sapiens) (UniProt O95382); test: Binding affinity to wild-type human partial length ASK2 (M278 to R972 residues) expressed in mammalian expression system assessed as residual binding level at 1 uM by Kinomescan method relative to control
Procedure, shortened: (§2)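 Single-concentration KINOMEscan (DiscoverX) binding screen at 1 μM against a panel of 468 purified kinases and mutants. The read-out is binding relative to control.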

[3] = target: Wee1-like protein kinase (Homo sapiens) (UniProt P30291); test: Binding affinity to wild-type human partial length WEE1 (M291 to K575 residues) expressed in bacterial expression system assessed as residual binding level at 1 uM by Kinomescan method relative to control
Procedure, shortened: (§3)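 KINOMEscan competition binding against a panel of 468 purified kinases/mutants, compound tested at 1 μM; readout is relative binding activity versus control.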

[4] = target: Mast/stem cell growth factor receptor Kit (Homo sapiens, UniProt P10721); test: Inhibition of TEL-fused c-KIT (unknown origin) expressed in mouse BA/F3 cells assessed as growth inhibition after 72 hrs by CellTiter-Glo or CCK-8 assay; format: cell-based
Procedure, shortened: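 Parental BaF3 or IL-3-independent TEL-kinase BaF3 lines, made by retroviral infection and puromycin selection, grown in RPMI 1640 with 10% FBS. Cells seeded at 1–3 × 10^4 cells/mL with serial compound concentrations for 72 h. Viability read by CellTiter-Glo luminescence or CCK-8 absorbance at 450/655 nm and normalised to DMSO. GI50 obtained by triplicate testing with linear regression. Selectivity is the ratio of the two GI50 values.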

[5] = target: NT-3 growth factor receptor (Homo sapiens) (UniProt Q16288); test: Binding affinity to wild-type human partial length TRKC (Q531 to G825 residues) expressed in mammalian expression system assessed as residual binding level at 1 uM by Kinomescan method relative to control; procedure, shortened: as §3
[6] = target: Platelet-derived growth factor receptor alpha (Homo sapiens, UniProt P16234); test: Inhibition of PDGFRalpha in human EOL-1 cells assessed as decrease in STAT5 phosphorylation at Y694 residue up to 300 nM after 2 hrs by Western blot analysis; format: cell-based
[7] = target: MAP kinase-activated protein kinase 2 (Homo sapiens) (UniProt P49137); test: Binding affinity to wild-type human partial length MAPKAPK2 (V48 to D345 residues) expressed in bacterial expression system assessed as residual binding level at 1 uM by Kinomescan method relative to control; procedure, shortened: as §1
[8] = target: Serine/threonine-protein kinase TAO1 (Homo sapiens) (UniProt Q7L7X3); test: Binding affinity to wild-type human partial length TAOK1 (M1 to A320 residues) expressed in mammalian expression system assessed as residual binding level at 1 uM by Kinomescan method relative to control
[9] = target: Phosphatidylinositol 4,5-bisphosphate 3-kinase catalytic subunit alpha isoform (Homo sapiens) (UniProt P42336); test: Binding affinity to wild-type human partial length PIK3CA (R108 to N1068 residues) expressed in mammalian expression system assessed as residual binding level at 1 uM by Kinomescan method relative to control
NCI-H1703 = test: Induction of apoptosis in human NCI-H1703 cells assessed as cleaved PARP expression level after 72 hrs in presence of PDGF-AA by Western blot analysis; format: functional, cell-based
Procedure, shortened: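 Cells exposed to compound or DMSO for the stated periods, then lysed and immunoblotted for PARP and caspase-3 cleavage, with β-actin as loading control. NCI-H1703 stimulation used PDGF AA at 100 ng/mL.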

[10] = target: STE20/SPS1-related proline-alanine-rich protein kinase (Homo sapiens) (UniProt Q9UEW8); test: Binding affinity to wild-type human partial length STK39 (P43 to I357 residues) expressed in mammalian expression system assessed as residual binding level at 1 uM by Kinomescan method relative to control
[11] = target: Cyclin-dependent kinase 14 (Homo sapiens) (UniProt O94921); test: Binding affinity to wild-type human full length PFTK1 (M1 to H451 residues) expressed in bacterial expression system assessed as residual binding level at 1 uM by Kinomescan method relative to control; procedure, shortened: as §2
[12] = test system: Tyrosine-protein kinase ABL1 (Homo sapiens), P00519 [E255K]; test: Binding affinity to human phosphorylated ABL1 E255K mutant (S229 to K512 residues) expressed in mammalian expression system assessed as residual binding level at 1 uM by Kinomescan method relative to control
Procedure, shortened: (§4)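 Kinome-wide single-concentration binding screen (KINOMEscan) at 1 μM against a panel of 468 purified kinases and mutants. Read-out is relative binding of each kinase compared with control. Selectivity across the panel was summarised as an S(10) score.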

[13] = target: Ephrin type-B receptor 4 (Homo sapiens) (UniProt P54760); test: Binding affinity to wild-type human partial length EPHB4 (H585 to G892 residues) expressed in bacterial expression system assessed as residual binding level at 1 uM by Kinomescan method relative to control
[14] = target: Serine/threonine-protein kinase PAK 4 (Homo sapiens) (UniProt O96013); test: Binding affinity to wild-type human partial length PAK4 (Q144 to R438 residues) expressed in bacterial expression system assessed as residual binding level at 1 uM by Kinomescan method relative to control
[15] = target: Cyclin-dependent kinase 3 (Homo sapiens) (UniProt Q00526); test: Binding affinity to wild-type human full length CDK3 (M1 to H305 residues) expressed in bacterial expression system assessed as residual binding level at 1 uM by Kinomescan method relative to control
Procedure, shortened: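 Single-concentration (1 μM) competition-binding screen run by KINOMEscan against a panel of 468 purified kinases and mutants. The read-out is the relative binding activity of the test compound to each kinase.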

Mus musculus = test: Toxicity in nu/nu mouse xenografted with human EOL-1 cells assessed as change in body weight at 25 to 100 mg/kg/day, ip; format: organism-based; conditions: in vivo
Procedure, shortened: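 Female nu/nu mice, 6 weeks old, implanted subcutaneously in the right flank with 5 million EOL-1 cells in PBS/Matrigel 1:1. At tumour size 200–400 mm³, mice randomised into groups of 6 and given daily IP doses of 25, 50 or 100 mg/kg in 0.5% methylcellulose/0.4% Tween80, or vehicle, for 14 days. Body weight measured daily and normalised to initial weight; mean ± SEM.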

[16] = target: Serine/threonine-protein kinase SIK3 (Homo sapiens) (UniProt Q9Y2K2); test: Binding affinity to wild-type human partial length QSK (A90 to L395 residues) expressed in mammalian expression system assessed as residual binding level at 1 uM by Kinomescan method relative to control
[17] = target: Epidermal growth factor receptor (Homo sapiens) (UniProt P00533); test: Binding affinity to human partial length EGFR S752-I759del mutant expressed in bacterial expression system assessed as residual binding level at 1 uM by Kinomescan method relative to control; procedure, shortened: as §4

Serine/threonine-protein kinase SIK3 (Homo sapiens), sequence (Q9Y2K2 whole entry, looked up, the tested form may be a part): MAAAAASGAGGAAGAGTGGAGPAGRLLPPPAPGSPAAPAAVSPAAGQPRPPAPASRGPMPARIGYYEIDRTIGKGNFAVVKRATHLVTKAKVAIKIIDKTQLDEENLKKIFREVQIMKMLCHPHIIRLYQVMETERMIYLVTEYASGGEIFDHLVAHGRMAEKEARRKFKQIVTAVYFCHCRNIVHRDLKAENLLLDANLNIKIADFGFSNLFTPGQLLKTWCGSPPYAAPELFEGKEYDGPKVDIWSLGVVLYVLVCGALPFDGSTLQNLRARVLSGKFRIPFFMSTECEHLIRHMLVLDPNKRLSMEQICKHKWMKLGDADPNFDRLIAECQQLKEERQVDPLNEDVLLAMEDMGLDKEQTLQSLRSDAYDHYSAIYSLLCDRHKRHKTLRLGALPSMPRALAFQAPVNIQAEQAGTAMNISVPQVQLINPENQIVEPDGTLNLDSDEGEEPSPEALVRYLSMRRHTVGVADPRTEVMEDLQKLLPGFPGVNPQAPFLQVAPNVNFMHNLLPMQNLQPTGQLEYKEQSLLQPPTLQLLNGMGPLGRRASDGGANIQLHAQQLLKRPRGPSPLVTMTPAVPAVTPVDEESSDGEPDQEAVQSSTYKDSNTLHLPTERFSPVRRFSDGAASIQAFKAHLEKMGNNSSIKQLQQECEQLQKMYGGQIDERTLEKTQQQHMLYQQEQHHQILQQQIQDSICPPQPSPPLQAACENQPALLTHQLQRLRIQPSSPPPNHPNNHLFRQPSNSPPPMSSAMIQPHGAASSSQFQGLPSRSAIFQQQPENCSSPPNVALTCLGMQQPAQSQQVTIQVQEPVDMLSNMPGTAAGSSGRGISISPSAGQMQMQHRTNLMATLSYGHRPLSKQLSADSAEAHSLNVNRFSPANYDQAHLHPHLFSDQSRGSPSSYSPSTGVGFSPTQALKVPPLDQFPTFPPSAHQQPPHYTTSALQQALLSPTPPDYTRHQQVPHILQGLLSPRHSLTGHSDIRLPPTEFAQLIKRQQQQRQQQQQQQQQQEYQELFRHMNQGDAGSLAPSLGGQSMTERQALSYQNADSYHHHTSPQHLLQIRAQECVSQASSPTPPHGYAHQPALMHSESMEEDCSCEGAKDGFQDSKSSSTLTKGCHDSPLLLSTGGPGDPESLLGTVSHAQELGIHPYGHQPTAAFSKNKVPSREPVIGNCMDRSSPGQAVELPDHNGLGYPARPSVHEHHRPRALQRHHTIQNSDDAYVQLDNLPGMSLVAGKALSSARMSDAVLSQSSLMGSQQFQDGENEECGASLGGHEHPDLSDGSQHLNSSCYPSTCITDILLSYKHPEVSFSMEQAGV
Platelet-derived growth factor receptor alpha, sequence (P16234 whole entry, the tested form may be a part): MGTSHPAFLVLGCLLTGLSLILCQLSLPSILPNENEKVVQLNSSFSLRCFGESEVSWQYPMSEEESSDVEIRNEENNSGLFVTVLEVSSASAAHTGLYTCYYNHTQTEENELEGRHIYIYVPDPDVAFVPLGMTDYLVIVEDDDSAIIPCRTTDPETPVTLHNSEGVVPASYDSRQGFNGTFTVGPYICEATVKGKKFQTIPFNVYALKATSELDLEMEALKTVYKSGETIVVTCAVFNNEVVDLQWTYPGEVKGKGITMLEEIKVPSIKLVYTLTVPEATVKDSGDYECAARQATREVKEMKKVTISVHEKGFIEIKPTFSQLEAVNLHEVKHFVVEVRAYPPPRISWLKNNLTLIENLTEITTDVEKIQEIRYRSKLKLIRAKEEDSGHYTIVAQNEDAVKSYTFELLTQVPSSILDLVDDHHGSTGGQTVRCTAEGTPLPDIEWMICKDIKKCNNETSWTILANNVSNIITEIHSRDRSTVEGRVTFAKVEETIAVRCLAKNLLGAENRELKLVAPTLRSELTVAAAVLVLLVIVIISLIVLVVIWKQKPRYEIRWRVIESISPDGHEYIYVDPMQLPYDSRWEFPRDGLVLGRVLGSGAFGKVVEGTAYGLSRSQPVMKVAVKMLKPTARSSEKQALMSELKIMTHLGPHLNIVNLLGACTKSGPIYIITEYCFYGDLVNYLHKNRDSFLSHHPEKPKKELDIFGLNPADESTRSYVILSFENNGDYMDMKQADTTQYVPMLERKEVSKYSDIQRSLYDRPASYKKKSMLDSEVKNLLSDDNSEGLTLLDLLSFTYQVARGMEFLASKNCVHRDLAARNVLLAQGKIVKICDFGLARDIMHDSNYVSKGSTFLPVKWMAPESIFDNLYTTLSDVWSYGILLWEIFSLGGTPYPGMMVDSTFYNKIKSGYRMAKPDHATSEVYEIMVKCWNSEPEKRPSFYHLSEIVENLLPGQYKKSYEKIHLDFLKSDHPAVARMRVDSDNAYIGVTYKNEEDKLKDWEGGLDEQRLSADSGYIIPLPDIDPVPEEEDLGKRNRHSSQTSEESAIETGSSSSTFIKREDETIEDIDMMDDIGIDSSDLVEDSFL
Cyclin-dependent kinase 14 (Homo sapiens), sequence (O94921 whole entry, the tested form may be a part): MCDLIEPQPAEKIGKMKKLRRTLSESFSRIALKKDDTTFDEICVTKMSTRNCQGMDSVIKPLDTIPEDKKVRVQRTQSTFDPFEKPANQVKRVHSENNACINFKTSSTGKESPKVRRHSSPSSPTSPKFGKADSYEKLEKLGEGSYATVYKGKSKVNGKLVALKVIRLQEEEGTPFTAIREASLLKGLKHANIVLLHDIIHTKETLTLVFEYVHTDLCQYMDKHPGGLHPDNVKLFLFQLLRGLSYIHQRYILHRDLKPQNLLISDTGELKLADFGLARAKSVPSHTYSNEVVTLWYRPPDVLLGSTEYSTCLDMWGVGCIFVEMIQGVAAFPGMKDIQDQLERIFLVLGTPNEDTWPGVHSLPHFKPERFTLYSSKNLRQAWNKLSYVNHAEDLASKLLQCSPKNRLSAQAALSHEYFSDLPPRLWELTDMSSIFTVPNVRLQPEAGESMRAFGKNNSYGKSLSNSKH
Mast/stem cell growth factor receptor Kit, sequence (P10721 whole entry, the tested form may be a part): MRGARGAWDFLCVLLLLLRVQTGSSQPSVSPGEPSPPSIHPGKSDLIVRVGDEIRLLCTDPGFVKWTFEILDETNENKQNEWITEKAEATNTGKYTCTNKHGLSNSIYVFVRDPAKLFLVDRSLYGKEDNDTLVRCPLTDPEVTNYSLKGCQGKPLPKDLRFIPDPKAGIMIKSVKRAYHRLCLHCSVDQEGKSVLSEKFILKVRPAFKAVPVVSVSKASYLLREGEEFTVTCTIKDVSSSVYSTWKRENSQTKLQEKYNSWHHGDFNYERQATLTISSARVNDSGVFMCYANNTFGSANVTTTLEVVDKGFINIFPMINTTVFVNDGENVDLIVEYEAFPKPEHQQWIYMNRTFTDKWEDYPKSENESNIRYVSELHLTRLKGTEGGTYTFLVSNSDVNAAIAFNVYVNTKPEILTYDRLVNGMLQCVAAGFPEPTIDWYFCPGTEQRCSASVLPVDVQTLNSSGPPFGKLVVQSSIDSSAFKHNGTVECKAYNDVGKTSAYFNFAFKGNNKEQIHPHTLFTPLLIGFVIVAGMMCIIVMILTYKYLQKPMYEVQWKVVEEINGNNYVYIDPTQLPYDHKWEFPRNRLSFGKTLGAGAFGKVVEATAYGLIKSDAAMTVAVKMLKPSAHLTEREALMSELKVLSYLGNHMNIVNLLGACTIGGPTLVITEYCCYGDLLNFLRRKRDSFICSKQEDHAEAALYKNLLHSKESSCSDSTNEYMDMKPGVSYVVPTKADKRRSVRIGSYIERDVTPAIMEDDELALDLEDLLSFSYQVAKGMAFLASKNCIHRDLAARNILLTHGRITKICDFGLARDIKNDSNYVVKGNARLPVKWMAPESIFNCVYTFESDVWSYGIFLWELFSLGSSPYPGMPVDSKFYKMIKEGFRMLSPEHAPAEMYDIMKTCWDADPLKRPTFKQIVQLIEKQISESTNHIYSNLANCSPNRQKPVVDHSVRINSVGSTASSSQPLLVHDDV
Serine/threonine-protein kinase PAK 4 (Homo sapiens), sequence (O96013 whole entry, looked up, the tested form may be a part): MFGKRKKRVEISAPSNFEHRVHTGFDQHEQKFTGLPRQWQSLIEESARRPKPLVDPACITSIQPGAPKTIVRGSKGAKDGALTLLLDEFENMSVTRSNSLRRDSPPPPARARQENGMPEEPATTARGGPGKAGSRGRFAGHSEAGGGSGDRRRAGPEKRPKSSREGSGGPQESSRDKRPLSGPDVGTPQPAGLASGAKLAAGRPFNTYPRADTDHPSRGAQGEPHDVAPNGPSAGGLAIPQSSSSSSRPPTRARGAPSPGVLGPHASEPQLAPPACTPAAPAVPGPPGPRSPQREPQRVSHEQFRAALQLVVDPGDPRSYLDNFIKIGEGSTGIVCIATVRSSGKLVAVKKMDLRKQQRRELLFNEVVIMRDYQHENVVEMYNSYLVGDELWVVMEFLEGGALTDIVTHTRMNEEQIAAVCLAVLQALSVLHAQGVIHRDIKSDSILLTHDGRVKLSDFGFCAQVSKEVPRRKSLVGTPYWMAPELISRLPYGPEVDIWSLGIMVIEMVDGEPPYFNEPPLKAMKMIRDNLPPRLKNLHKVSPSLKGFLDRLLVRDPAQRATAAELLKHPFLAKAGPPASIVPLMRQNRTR
Wee1-like protein kinase (Homo sapiens), sequence (P30291 whole entry, looked up, the tested form may be a part): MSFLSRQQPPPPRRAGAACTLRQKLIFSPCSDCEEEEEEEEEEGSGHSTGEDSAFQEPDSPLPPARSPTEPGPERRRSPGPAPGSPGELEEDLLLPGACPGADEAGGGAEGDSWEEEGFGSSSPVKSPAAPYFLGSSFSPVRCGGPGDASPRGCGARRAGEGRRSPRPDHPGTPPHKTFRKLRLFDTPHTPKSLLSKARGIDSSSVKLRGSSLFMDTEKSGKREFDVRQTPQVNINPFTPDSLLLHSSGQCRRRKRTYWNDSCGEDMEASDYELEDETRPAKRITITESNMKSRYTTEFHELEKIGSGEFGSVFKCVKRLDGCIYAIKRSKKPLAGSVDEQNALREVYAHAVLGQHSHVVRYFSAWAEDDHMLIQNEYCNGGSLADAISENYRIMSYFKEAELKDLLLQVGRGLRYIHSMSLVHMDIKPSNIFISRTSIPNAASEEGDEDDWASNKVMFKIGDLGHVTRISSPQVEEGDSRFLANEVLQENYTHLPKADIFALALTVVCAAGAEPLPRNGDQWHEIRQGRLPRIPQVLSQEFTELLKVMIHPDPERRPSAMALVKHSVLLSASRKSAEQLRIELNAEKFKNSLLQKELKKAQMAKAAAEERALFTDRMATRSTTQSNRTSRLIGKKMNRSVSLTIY

Q: `Cc1ccc(NC(=O)c2ccc(CN(CCN(C)C)C(=O)c3cccnc3)cc2)cc1Nc1nccc(-c2cccnc2)n1` was tested. Which Activity [1] did it give?
A: Its Activity is 28%.

Q: What about the Activity [2] of the same compound?
A: Its Activity is 100%.

Q: And the Activity [3]?
A: The Activity was 87%.

Q: What about the GI50 [4] of the same compound?
A: The GI50 was greater than 10 µM.

Q: What about the Activity [5] of the same compound?
A: Its Activity is 89%.

Q: And the inhibition [6]?
A: Its inhibition is “Active”.

Q: And the Activity [7]?
A: Its Activity is 92%.

Q: What about the Activity [8] of the same compound?
A: Its Activity is 100%.

Q: What about the Activity [9] of the same compound?
A: Its Activity is 100%.

Q: And the Activity (NCI-H1703)?
A: The Activity was “Active”.

Q: What about the Activity [10] of the same compound?
A: Its Activity is 90%.

Q: And the Activity [11]?
A: Its Activity is 90%.

Q: What about the Activity [12] of the same compound?
A: Its Activity is 80%.

Q: What about the Activity [13] of the same compound?
A: The Activity was 90%.

Q: What about the Activity [14] of the same compound?
A: Its Activity is 98%.

Q: And the Activity [15]?
A: The Activity was 85%.

Q: And the Activity (Mus musculus)?
A: Its Activity is “Toxic”.

Q: And the Activity [16]?
A: The Activity was 96%.

Q: What about the Activity [17] of the same compound?
A: Its Activity is 90%.
